One molecule from ChEMBL document CHEMBL5154815, “A Series of Substituted Bis-Aminotriazines Are Activators of the Natriuretic Peptide Receptor C” (J Med Chem, 2022) can be followed below.

In series [1] the target is T1, Atrial natriuretic peptide receptor 3 (Homo sapiens) (UniProt P17342).
T1 sequence (whole entry): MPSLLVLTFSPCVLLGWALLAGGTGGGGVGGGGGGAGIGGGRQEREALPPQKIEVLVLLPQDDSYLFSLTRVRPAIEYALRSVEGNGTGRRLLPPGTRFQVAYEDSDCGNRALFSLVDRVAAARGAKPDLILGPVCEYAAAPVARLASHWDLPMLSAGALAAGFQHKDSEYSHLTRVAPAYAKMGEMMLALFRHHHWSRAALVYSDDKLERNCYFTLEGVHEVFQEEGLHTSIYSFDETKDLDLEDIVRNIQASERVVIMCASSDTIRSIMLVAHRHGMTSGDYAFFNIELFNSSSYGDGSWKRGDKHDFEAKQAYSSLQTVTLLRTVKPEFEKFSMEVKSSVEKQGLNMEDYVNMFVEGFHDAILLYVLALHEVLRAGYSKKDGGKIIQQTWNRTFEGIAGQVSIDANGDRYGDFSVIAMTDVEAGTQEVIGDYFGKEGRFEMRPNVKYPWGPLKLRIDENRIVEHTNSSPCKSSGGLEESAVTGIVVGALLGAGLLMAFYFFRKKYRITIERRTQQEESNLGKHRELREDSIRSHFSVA
Put plainly: Displacement of Flu-P19 probe from human NPR-C (27 to 541 residues) at 300 uM by fluorescence polarization analysis relative to control. In short, it runs like this: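 Competition fluorescence polarization with NPR-C protein 20 nM and Flu-P19 probe 150 pM (final) in PBS-P with 1% DMSO final; samples were prepared on ice. Primary screen at 300 μM ligand. Read at 485 nm excitation / 520 nm emission. Signal normalized to buffer+probe and protein+probe controls; background blanked with buffer-only PBS-P/1% DMSO.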
Background: In fluorescence polarisation assays a small probe gives low polarisation when free and higher when bound to something large.

The target in series [2] is T2, Atrial natriuretic peptide receptor 3 (Rattus norvegicus, UniProt P41740).
T2 sequence (P41740 whole entry): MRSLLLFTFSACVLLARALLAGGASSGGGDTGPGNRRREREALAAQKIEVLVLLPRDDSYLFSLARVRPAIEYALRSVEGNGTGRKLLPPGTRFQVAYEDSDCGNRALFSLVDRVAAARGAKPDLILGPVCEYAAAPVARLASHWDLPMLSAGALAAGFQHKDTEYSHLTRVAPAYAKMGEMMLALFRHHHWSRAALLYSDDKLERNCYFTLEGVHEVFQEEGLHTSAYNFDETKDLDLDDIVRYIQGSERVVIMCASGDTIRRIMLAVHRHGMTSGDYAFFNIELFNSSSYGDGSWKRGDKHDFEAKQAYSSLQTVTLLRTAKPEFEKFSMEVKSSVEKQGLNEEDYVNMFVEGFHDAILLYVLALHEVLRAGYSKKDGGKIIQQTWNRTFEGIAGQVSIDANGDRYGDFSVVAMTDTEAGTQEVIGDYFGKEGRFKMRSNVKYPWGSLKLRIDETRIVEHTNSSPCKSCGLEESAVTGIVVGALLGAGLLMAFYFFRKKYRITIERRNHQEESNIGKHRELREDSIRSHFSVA
Nature of the series: Agonist activity at NPRC in rat small mesenteric arteries assessed as vasorelaxation by Organ bath assay. It is filed as tissue-based, Artery.

The next series deals with Cytochrome P450 2C9 (Homo sapiens, UniProt P11712). Put plainly: Inhibition of CYP2C9 in human liver microsomes using diclofenac as substrate preincubated for 10 mins followed by NADPH addition and measured after 10 mins by LC/MS/MS analysis. (In general: Liver microsomes are a subcellular fraction often used to study metabolism.)
A short description of series [3]: Protein binding in human plasma by equilibrium dialysis assay.
In a further series the target is Cytochrome P450 3A4 (Homo sapiens, UniProt P08684). Put plainly: Inhibition of CYP3A4 in human liver microsomes using midazolam as a substrate preincubated for 10 mins followed by NADPH addition and measured after 20 mins by LC/MS/MS analysis.
Series [4] can be described thus: Initial plasma concentration in fasted C57BL/6 mouse at 3 mg/kg, iv by LC-MS/MS analysis.
The nature of series [5]: Volume of distribution at steady state in fasted C57BL/6 mouse at 3 mg/kg, iv by LC-MS/MS analysis. The following applies: in vivo, read-out: Vdss. The class given is ADME, organism-based.
A short description of series [6]: Clearance in fasted C57BL/6 mouse at 3 mg/kg, iv by LC-MS/MS analysis. It is filed as ADME, organism-based. Particulars: in vivo.
Series [7] can be described thus: AUC (0 to infinity) in fasted C57BL/6 mouse at 3 mg/kg, iv by LC-MS/MS analysis. The class given is ADME, organism-based. Also on record: time infinity, dose 3 mg/kg, route iv. The following applies: in vivo.
Series [8] is described as follows: Oral bioavailability in fasted C57BL/6 mouse at 10 mg/kg by LC-MS/MS analysis. It is filed as ADME, organism-based. The following applies: in vivo.
Series [9] deals with T1, Atrial natriuretic peptide receptor 3 (Homo sapiens). Nature of the series: Agonist activity at NPRC in human Hela cells assessed as decrease in forskolin-induced cAMP level at 100 uM relative to control. Also on record: scale not given: the % may be the effect or the level left. The class given is cell-based. Background: cAMP levels reflect the balance of adenylyl cyclase and phosphodiesterase activity.

Cytochrome P450 2C9, sequence (P11712 whole entry): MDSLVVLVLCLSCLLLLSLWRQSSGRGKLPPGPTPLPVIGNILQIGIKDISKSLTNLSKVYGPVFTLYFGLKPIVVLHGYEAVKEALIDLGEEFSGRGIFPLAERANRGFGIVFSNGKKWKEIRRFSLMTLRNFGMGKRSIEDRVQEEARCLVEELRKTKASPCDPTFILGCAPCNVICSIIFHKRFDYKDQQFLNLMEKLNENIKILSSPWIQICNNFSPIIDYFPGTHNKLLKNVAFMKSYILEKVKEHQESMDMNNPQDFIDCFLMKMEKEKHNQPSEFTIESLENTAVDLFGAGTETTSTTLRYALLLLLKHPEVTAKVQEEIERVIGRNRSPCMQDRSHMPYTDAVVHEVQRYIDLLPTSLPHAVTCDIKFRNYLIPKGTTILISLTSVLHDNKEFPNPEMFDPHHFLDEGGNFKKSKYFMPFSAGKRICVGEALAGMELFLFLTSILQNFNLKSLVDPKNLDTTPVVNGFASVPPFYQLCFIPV
Cytochrome P450 3A4, sequence (P08684 whole entry): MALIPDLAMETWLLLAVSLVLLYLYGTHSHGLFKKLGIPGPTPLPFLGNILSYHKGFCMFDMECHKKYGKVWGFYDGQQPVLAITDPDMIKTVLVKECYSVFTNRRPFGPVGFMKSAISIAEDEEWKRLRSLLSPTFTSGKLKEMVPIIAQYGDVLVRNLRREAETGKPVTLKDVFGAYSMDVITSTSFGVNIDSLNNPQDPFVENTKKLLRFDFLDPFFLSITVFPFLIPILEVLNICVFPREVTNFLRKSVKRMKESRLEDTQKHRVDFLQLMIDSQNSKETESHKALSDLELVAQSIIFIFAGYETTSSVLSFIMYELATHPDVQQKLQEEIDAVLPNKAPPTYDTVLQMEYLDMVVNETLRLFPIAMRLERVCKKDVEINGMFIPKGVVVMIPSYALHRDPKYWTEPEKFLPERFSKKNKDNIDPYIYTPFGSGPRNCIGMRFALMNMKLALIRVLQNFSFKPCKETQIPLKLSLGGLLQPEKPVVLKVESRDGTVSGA

In general, EC50 refers to the concentration needed to bring the measured effect to its halfway point. For orientation: IC50 means the concentration that gives 50% inhibition. By clearance is commonly meant the volume of plasma or blood freed of the substance per unit of time. Broadly, the AUC(0-inf) is total exposure, with the tail of the curve extrapolated. On to `CC(=O)Nc1ccc(Nc2ncnc(NCCC(=O)OC(C)(C)C)n2)cc1`, for which the values for the Activity in series [1] and in [9] were < 17% and 37.7%, respectively. Moreover, the EC50 in [2] stood at 860 nM. The IC50 against Cytochrome P450 2C9 and against Cytochrome P450 3A4 was > 50 µM each time. This molecule also showed a PPB in [3] of 71%. In series [4], this molecule returned a C0 of 2330 ng/mL. Besides, in [5], the Vd amounted to 1.75 L/kg. The molecule also displayed a clearance in [6] of 112 mL/min/kg. In series [7], this molecule returned a total exposure AUC(0-inf) of 448 ng·h/mL. Also, the F in series [8] is reported as 43.8%.
